{"data": "Assay results of several laboratories", "cell line": "K562", "read-out": "cell growth or viability", "note": "Compare with care: the assays were run in different laboratories."}
{"Structure (SMILES)": "C=C(NC(=O)C(=C)NC(=O)c1csc(C2=N[C@@H]3c4csc(n4)[C@H]4NC(=O)c5csc(n5)[C@H]([C@](C)(O)[C@@H](C)O)NC(=O)[C@H]5CSC(=N5)/C(=C/C)NC(=O)[C@H]([C@@H](C)O)NC(=O)c5csc(n5)[C@]3(CC2)NC(=O)[C@H](C)NC(=O)C(=C)NC(=O)[C@H](C)NC(=O)[C@H]([C@@H](C)CC)N[C@@H]2C=Cc3c([C@H](C)O)cc(nc3[C@H]2O)C(=O)O[C@@H]4C)n1)C(N)=O", "endpoint": "EC50", "value": "0.6 µM"}
{"Structure (SMILES)": "O=C(c1ccc(/C=C/c2n[nH]c3ccccc23)cc1)N1CCNCC1", "endpoint": "GI50", "value": "~0.4 µM"}
{"Structure (SMILES)": "Nc1ccccc1NC(=O)c1ccc(Cn2cnc3c(Nc4ccc(Br)cc4F)ncnc32)cc1", "test": "MTT", "setting": "72 h", "endpoint": "IC50", "value": "30.1 µM"}
{"Structure (SMILES)": "CCN(CC)CCNC(=O)c1ccc(-c2nc3ccc4[nH]ncc4c3c3c2CCCC3)cc1", "test": "resazurin", "setting": "72 h", "endpoint": "GI50", "value": "3.6 µM"}
{"Structure (SMILES)": "Cc1nc(Nc2ncc(C(=O)Nc3c(C)cccc3Cl)s2)cc(N2CC[C@H](O)C2)n1", "test": "ATP luminescence", "setting": "10 µM, 72 h", "endpoint": "inhibition", "value": "90%"}
{"Structure (SMILES)": "Cc1n[nH]c2ccc3nc(-c4ccc(C(=O)N(C)CCN(C)C)cn4)c4c(c3c12)CCCCC4", "test": "resazurin", "setting": "72 h", "endpoint": "GI50", "value": "> 10 µM"}
{"Structure (SMILES)": "O=c1cc(OCc2cc(-c3ccccn3)no2)c2ccccc2o1", "test": "MTS", "setting": "72 h", "endpoint": "IC50", "value": "> 100 µM"}
{"Structure (SMILES)": "O=C(NC1CC1)c1ccc(-c2nc3ccc4[nH]ncc4c3c3c2CCCC3)cc1", "test": "resazurin", "setting": "72 h", "endpoint": "GI50", "value": "4.1 µM"}
{"Structure (SMILES)": "FC(F)(F)c1cc(OCc2cc(-c3ccccc3)no2)c2ccccc2n1", "test": "MTS", "setting": "72 h", "endpoint": "IC50", "value": "> 100 µM"}
{"Structure (SMILES)": "O=C(Nc1ccc(OC(F)(F)Cl)cc1)c1cnc(N2CC[C@@H](O)C2)c(-c2cc[nH]n2)c1", "test": "ATP luminescence", "setting": "72 h", "endpoint": "EC50", "value": "0.005 µM"}
{"Structure (SMILES)": "N#Cc1ccc(-c2cc(COc3cc(=O)oc4ccccc34)on2)cc1", "test": "MTS", "setting": "72 h", "endpoint": "IC50", "value": "> 100 µM"}
{"Structure (SMILES)": "Nc1ccccc1NC(=O)c1ccc(Cn2cnc3c(Nc4ccc(Cl)cc4)ncnc32)cc1", "test": "MTT", "setting": "72 h", "endpoint": "IC50", "value": "17.5 µM"}
{"Structure (SMILES)": "CN(C)CCNC(=O)c1ccc(-c2nc3ccc4[nH]ncc4c3c3c2CC(C)(C)CC3)cc1", "test": "resazurin", "setting": "72 h", "endpoint": "GI50", "value": "3.7 µM"}
{"Structure (SMILES)": "FC(F)(F)c1cc(OCc2cc(-c3ccccn3)no2)c2ccccc2n1", "test": "MTS", "setting": "72 h", "endpoint": "IC50", "value": "> 100 µM"}
